The structures appear in SMILES notation. The source made the active and inactive calls. No cut-off for these calls is given here.

The nature of data set [1]: Metabolic stability in human liver microsomes assessed as intrinsic clearance. It is filed as ADME, Microsome.
Data set [2] addresses Voltage-gated inwardly rectifying potassium channel KCNH2 (Homo sapiens, UniProt Q12809). The data set is described as follows: Inhibition of human ERG.
Data set [3] addresses T1, Delta-type opioid receptor (Homo sapiens, UniProt P41143). As to the kind of experiment: Agonist activity at delta opioid receptor expressed in CHO cells assessed as inhibition of forskolin-stimulated cAMP production by ALPHAscreen assay. It is filed as functional, cell-based. The method in brief:
(§1)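 CHO cells stably expressing a Flp-In delta opioid receptor construct, grown in DMEM/F12 with 2 mM L-glutamine, 500 µg/ml hygromycin and 10% heat-inactivated FBS. Cells resuspended at 8000 cells/well in HEPES pH 7.4/HBSS buffer with 0.1% BSA, 10 mM MgCl2 and 0.5 mM IBMX. Forskolin 20 µM final, 30 min. cAMP read by ALPHAscreen with biotin-cAMP competition after overnight incubation. EC50 from percentage agonist activity.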
Background: Cyclic AMP is a second messenger, typically raised through Gs and lowered through Gi signalling.

A short description of data set [4]: Selectivity for human recombinant DOR over mu opioid receptor.
In data set [5] the target is T1, Delta-type opioid receptor. The data set is described as follows: Agonist activity at human recombinant delta opioid receptor expressed in CHO cells assessed as inhibition of forskolin-stimulated cAMP production by ALPHAscreen assay relative to BW373U86. It is filed as functional, cell-based. The method in brief:
as §1

Data set [6] has as its target Mu-type opioid receptor (Homo sapiens, UniProt P35372). As to the kind of experiment: Agonist activity at mu opioid receptor. It is filed as functional.
The species named for data set [7] is Rattus norvegicus. The data set is described as follows: Inhibition of neuropathic pain in rat electromyography model. Format: functional. The method in brief: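 Rat electromyography (EMG) pain model. Agonist given by infusion protocol (bolus + continuous infusion) at 76 µg/kg + 72 µg/kg/hr, 240 µg/kg + 290 µg/kg/hr, or 660 µg/kg + 920 µg/kg/hr to reach target plasma levels. Mean free plasma concentration measured at each dose. Read-out: EMG response inhibition relative to control animals.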

The species entered for data set [8] is Canis familiaris. The data set is described as follows: Effect on QTC prolongation in Beagle dog at 291 nM free plasma concentration. Format: functional, organism-based. As to conditions: Canis lupus familiaris.
The nature of data set [9]: Clearance in rat. To be noted: in vivo.

Chain of Voltage-gated inwardly rectifying potassium channel KCNH2 (Q12809 whole entry): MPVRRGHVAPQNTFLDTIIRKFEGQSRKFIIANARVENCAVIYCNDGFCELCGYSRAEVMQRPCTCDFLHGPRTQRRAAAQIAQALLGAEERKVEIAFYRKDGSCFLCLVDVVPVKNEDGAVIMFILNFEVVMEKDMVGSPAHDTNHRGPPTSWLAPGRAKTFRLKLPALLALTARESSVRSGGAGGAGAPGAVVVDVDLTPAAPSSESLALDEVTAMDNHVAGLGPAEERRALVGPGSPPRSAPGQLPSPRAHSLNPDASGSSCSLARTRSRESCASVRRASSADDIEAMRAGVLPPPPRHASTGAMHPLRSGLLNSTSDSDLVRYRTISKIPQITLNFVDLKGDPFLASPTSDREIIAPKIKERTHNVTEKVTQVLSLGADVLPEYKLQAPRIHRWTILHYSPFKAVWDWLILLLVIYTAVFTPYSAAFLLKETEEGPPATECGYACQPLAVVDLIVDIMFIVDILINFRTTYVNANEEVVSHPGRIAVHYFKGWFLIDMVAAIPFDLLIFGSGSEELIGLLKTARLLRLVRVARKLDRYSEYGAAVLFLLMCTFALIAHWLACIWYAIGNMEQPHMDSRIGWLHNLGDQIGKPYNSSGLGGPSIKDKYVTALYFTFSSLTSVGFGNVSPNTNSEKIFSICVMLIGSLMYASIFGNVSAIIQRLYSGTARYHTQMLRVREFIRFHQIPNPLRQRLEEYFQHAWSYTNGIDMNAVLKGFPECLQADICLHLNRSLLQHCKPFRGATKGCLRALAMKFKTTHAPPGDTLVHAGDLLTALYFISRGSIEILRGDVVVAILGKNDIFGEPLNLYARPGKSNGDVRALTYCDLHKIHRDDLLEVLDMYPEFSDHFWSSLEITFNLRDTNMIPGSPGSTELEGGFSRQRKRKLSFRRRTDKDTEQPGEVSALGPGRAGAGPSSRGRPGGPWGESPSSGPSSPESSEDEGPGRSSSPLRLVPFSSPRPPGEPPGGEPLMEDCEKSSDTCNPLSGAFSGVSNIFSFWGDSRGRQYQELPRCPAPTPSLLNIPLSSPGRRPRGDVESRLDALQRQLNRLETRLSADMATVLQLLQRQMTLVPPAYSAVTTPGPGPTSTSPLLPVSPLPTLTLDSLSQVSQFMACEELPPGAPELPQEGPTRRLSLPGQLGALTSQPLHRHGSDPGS
T1 sequence (P41143 whole entry): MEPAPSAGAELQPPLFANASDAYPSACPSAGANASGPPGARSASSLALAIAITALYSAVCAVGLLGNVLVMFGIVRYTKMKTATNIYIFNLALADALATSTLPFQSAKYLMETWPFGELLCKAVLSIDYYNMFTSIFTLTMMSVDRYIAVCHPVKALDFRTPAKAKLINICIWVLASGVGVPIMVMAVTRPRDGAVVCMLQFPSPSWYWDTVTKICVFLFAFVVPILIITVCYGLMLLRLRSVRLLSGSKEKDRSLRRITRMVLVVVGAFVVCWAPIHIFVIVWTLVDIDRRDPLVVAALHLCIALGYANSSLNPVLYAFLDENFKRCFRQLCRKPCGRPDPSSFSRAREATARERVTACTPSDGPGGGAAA
Chain of Mu-type opioid receptor (P35372 whole entry, the tested form may be a part): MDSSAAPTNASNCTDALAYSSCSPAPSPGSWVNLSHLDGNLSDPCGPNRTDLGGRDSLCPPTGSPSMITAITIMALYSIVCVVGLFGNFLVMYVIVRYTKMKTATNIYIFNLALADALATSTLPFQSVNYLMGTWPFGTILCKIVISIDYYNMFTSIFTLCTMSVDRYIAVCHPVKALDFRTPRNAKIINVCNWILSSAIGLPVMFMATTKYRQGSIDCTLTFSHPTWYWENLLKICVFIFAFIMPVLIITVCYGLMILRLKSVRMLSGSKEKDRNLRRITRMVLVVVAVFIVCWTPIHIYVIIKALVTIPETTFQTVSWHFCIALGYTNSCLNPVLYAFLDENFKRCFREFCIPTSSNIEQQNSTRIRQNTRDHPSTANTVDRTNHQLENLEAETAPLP

Turning to `COc1ccc(-n2c(=O)n(C3CCN(c4cc(N)ccn4)CC3)c3ncccc32)cc1`, the intrinsic clearance (microsomal CLint) (commonly the capacity of the preparation to metabolise the compound, expressed as a volume cleared per time) in data set [1] came to 23 µL/min/mg. Moreover, the Ki (commonly the equilibrium dissociation constant of an inhibitor or competing ligand from its target) in data set [2] worked out at 865 nM.
For `CCN(CC)C(=O)[C@H]1OC2(CCN(c3cc(N)ccn3)CC2)c2ccccc21`, in data set [3], the EC50 (as a rule, the concentration giving half of the maximal effect) was 12 nM. Moreover, in [1], the microsomal CLint came out at 13 µL/min/mg. For the same compound, the Ki in data set [2] was over 10000 nM. In [4], the fold change (FC) was determined as 50.
For the compound `CCOC(=O)N1CCN(C(=O)C2(c3ccccc3)CCN(c3cc(N)ccn3)CC2)CC1`, in data set [3], the EC50 stood at 24 nM. The intrinsic metabolic clearance (microsomal CLint) in data set [1] is 62 µL/min/mg. Moreover, the fold change (FC) in data set [4] was determined as 17.
On the same counts, the results for `Nc1ccnc(N2CCC(C(=O)N3CCc4ccccc4C3)(c3ccccc3)CC2)c1` are 13 nM, 46 µL/min/mg and 50.
As for `Nc1ccnc(N2CCC(n3c(=O)n(Cc4ccccc4)c4cccnc43)CC2)c1`, in data set [1], the microsomal CLint stood at 20 µL/min/mg.
With `Nc1ccnc(N2CCC(NC(=O)[C@@H]3CCCO3)(c3ccccc3)CC2)c1`, the EC50 in [3] was determined as 171 nM. In addition, the microsomal CLint in data set [1] worked out at 13 µL/min/mg. In data set [4], the fold change (FC) was 50.
Consider `Nc1ccnc(N2CCC3(CC2)OC(c2ccccc2)c2ccccc23)c1` (stereo unspecified), for which the EC50 in data set [3] amounted to 59 nM. Also, the microsomal CLint in data set [1] came to 10 µL/min/mg. Besides, affinity in data set [2] was put at a Ki of 18 nM. Moreover, the fold change (FC) in data set [4] was determined as 50.
On to `Nc1ccnc(N2CCC(C(=O)Nc3ccc4ccccc4n3)(c3ccccc3)CC2)c1`, for which the EC50 in data set [3] was 5 nM. Moreover, in [1], the microsomal CLint turned out to be 22 µL/min/mg.
Regarding `Nc1ccnc(N2CCC(n3c(=O)n(CC4CC4)c4cccnc43)CC2)c1`, in data set [1], the microsomal CLint turned out to be 13 µL/min/mg. The affinity in [2], expressed as Ki, was 746 nM.
Turning to `Nc1ccnc(N2CCC(NC(=O)c3ccccn3)(c3ccccc3)CC2)c1`, in [3], the concentration for a half-maximal effect (EC50) was determined as 60 nM. Also, the microsomal CLint in data set [1] amounted to 14 µL/min/mg. Affinity in data set [2] was put at a Ki of 548 nM. Also, the fold change (FC) in data set [4] was 50.
For the compound `CC(=O)C1(c2ccccc2)CCN(c2cc(N)ccn2)CC1`, the half-maximal effective concentration (EC50) in data set [3] was 263 nM; in [6], over 10000 nM. Moreover, the maximal response (Emax) (in general, the maximal effect, on the per cent scale that the assay sets) in [5] worked out at 100%. For the same compound, in data set [1], the microsomal CLint was under 7 µL/min/mg. In data set [4], the fold change (FC) came to 50.
Take `CN(C)C(=O)[C@H]1CC2(CCN(c3cc(N)ccn3)CC2)c2ccccc21`: the EC50 in data set [3] came to 27 nM. Besides, the microsomal CLint in [1] is under 7 µL/min/mg. Besides, the “inhibition (INH)” value in data set [7] came to 60%. Also, in data set [8], the result was Active. Moreover, the fold change (FC) in data set [4] was 50. Further, the clearance (commonly the volume of plasma or blood freed of the substance per unit of time) in data set [9] is over 70 mL/min/kg.
In the case of `Nc1ccnc(N2CCC3(CC2)OCc2ccccc23)c1`, the 50% effective concentration (EC50) in [3] was determined as 308 nM. Further, the fold change (FC) in data set [4] worked out at 50.
For `COc1cccc(C2(C)CN(c3cc(N)ccn3)C2)c1`, in data set [3], the EC50 came out at 846 nM. The Ki in data set [2] amounted to 1840 nM. For the same compound, in [4], the fold change (FC) was determined as 2.
With `COc1cccc(C(=O)N(c2ccccn2)C2CCN(c3cc(N)ccn3)CC2)c1`, the microsomal CLint in data set [1] stood at 17 µL/min/mg. Also, the inhibition constant Ki in data set [2] was 9690 nM.
Turning to `COc1ccc(C(=O)N(c2cc(C)ccn2)C2CCN(c3cc(N)ccn3)CC2)cc1`, the microsomal CLint in data set [1] came to 12 µL/min/mg.
Take `COc1ccc(C(=O)NC2(c3ccccc3)CCN(c3cc(N)ccn3)CC2)c(OC)c1`: the EC50 in data set [3] turned out to be 14 nM. The intrinsic clearance (microsomal CLint) in [1] was 43 µL/min/mg. In data set [4], the fold change (FC) is 50.
Turning to `Nc1ccnc(N2CCC(N(C(=O)C3CCCCC3)c3ccccn3)CC2)c1`, the microsomal CLint in data set [1] was 80 µL/min/mg.
In the case of `Nc1ccnc(N2CCC(n3c(=O)n(-c4ccccc4)c4cccnc43)CC2)c1`, the microsomal CLint in data set [1] was 19 µL/min/mg. The inhibition constant Ki in [2] amounted to 903 nM.
Take `Nc1ccnc(N2CCC(N(C(=O)C3CC3)c3ccccn3)CC2)c1`: the intrinsic clearance (microsomal CLint) in data set [1] was under 7 µL/min/mg.
`COc1ccc(CNC(=O)C2(c3ccccc3)CCN(c3cc(N)ccn3)CC2)cc1`: the EC50 in [3] came out at 17 nM. Also, the microsomal CLint in data set [1] came to 40 µL/min/mg. Also, the fold change (FC) in [4] turned out to be 50.
Take `COc1ccc(C(=O)NC2(c3ccccc3)CCN(c3cc(N)ccn3)CC2)cc1Cl`: the EC50 in data set [3] came to 59 nM. For the same compound, the intrinsic clearance (microsomal CLint) in data set [1] came to 69 µL/min/mg. The Ki in data set [2] came out at 343 nM. In addition, the fold change (FC) in [4] is 50.
